Results: ChEMBL document CHEMBL4002578, “α-Glucosidase Inhibitors from the Marine-Derived Fungus Aspergillus flavipes HN4-13” (J Nat Prod, 2016)
Counter-ions that a name gives are not always drawn.

Legend:
[1] = system: HepG2; assay: Cytotoxicity against human HepG2 cells assessed as growth inhibition at 10 uM measured after 72 hrs by CCK-8 assay relative to control; assay type: functional; conditions: HepG2, 72 h, read-out: GI
[2] = system: MCF7; assay: Cytotoxicity against human MCF7 cells assessed as growth inhibition at 10 uM measured after 72 hrs by CCK-8 assay relative to control; assay type: functional; conditions: MCF7, 72 h, read-out: GI
[3] = Selectivity index, ratio of CC50 for human Caco2 cells to IC50 for human alpha-glucosidase expressed in Saccharomyces cerevisiae
Procedure, shortened: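 SI was calculated as Caco-2 CC50 (MTT) divided by the α-glucosidase IC50 from the pNPG assay.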

[4] = system: K562; assay: Cytotoxicity against human K562 cells assessed as growth inhibition at 10 uM measured after 72 hrs by CCK-8 assay relative to control; assay type: functional; conditions: K562, 72 h, read-out: GI
[5] = Competitive inhibition of human alpha-glucosidase expressed in Saccharomyces cerevisiae using varying levels of p-nitophenyl-alpha-glucopyranoside as substrate pretreated with substrate for 15 mins followed by enzyme addition measured after 15 mins by Lineweaver-burk plot analysis
[6] = system: A549; assay: Cytotoxicity against human A549 cells assessed as growth inhibition at 10 uM measured after 72 hrs by CCK-8 assay relative to control; assay type: functional; conditions: A549, 72 h, read-out: GI
[7] = Non-competitive inhibition of human alpha-glucosidase expressed in Saccharomyces cerevisiae using varying levels of p-nitophenyl-alpha-glucopyranoside as substrate pretreated with substrate for 15 mins followed by enzyme addition measured after 15 mins by Lineweaver-burk plot analysis
[8] = Inhibition of human alpha-glucosidase expressed in Saccharomyces cerevisiae using p-nitophenyl-alpha-glucopyranoside as substrate pretreated with substrate for 15 mins followed by enzyme addition measured after 15 mins
Procedure, shortened: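 Enzyme from a recombinant gene expressed in Saccharomyces cerevisiae, diluted to 0.2 U/mL in 0.01 M PBS. Compound, at three concentrations in sodium phosphate buffer pH 6.8, was mixed with 2.5 mM pNPG stock and held 15 min at 37 °C. Enzyme was then added for a further 15 min at 37 °C, and absorbance was read at 405 nm. The no-enzyme blank was subtracted, and IC50 was taken as the concentration giving 50% inhibition.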

[9] = Cytotoxicity against human Caco2 cells measured after 72 hrs by MTT assay; assay type: cell-based; conditions: Caco-2 cells
Procedure, shortened: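 Caco-2 viability was measured by MTT, and the median cytotoxic concentration (CC50) was derived.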

[10] = system: Jurkat; assay: Cytotoxicity against human Jurkat cells assessed as growth inhibition at 10 uM measured after 72 hrs by CCK-8 assay relative to control; assay type: functional; conditions: read-out: GI

| Structure (SMILES) | inhibition of growth at 10 µM [1] | inhibition of growth at 10 µM [2] | Ratio CC50/IC50 [3] | inhibition of growth at 10 µM [4] | Ki [5] | inhibition of growth at 10 µM [6] | Ki [7] | IC50 [8] | CC50 at 72 h [9] | inhibition of growth at 10 µM [10] |
| --- | --- | --- | --- | --- | --- | --- | --- | --- | --- | --- |
| Cc1c(O)c(O)c(O)c(C=O)c1-c1cc2c(C=O)c(C)c(O)c(O)c2o1 | < 34% | < 34% | >24 | < 34% | 2.5 µM | < 34% | 7.2 µM | 33 µM | > 800 µM | < 34% |
| COc1cc(/C=C2\OC(=O)C(c3ccc(O)cc3)=C2O)ccc1O | < 34% | < 34% |  | < 34% |  | < 34% |  | 120 to 1300 µM |  | < 34% |
| COC(=O)c1cc(O)cc(OC)c1Oc1cc(C)c(Cl)c(O)c1C(=O)O | < 34% | < 34% |  | < 34% |  | < 34% |  | 120 to 1300 µM |  | < 34% |
| COc1cc(O)cc(C(=O)O)c1Oc1cc(C)cc(O)c1C(=O)O | < 34% | < 34% | >81 | < 34% | 1.4 µM | < 34% | 0.6 µM | 9.9 µM | > 800 µM | < 34% |
| COC(=O)[C@]1(Cc2ccc3c(c2)CCC(C)(C)O3)OC(=O)C(O)=C1c1ccc(O)cc1 | < 34% | < 34% | >22 | < 34% |  | < 34% | 2.1 µM | 37 µM | > 800 µM | < 34% |
| COC(=O)c1cc(O)cc(OC)c1C(=O)c1c(O)cc(C)c(Cl)c1O | < 34% | < 34% |  | < 34% |  | < 34% |  | 120 to 1300 µM |  | < 34% |
| COC(=O)[C@@]1(O)OC(=O)C(Cc2ccc3c(c2)CCC(C)(C)O3)=C1c1ccc(O)cc1 | < 34% | < 34% | 4.8 | < 34% | 3.4 µM | < 34% | 14 µM | 57 µM | 278 µM | < 34% |
| CC1(C)CCc2cc(CC3=C(c4ccc(O)cc4)[C@@](O)(C(=O)O)OC3=O)ccc2O1 | < 34% | < 34% | >8.5 | < 34% | 9.2 µM | < 34% | 4.7 µM | 95 µM | > 800 µM | < 34% |
| CC1(C)CCc2cc(CC3OC(=O)C(O)=C3c3ccc(O)cc3)ccc2O1 (configuration not stated) | < 34% | < 34% | >24 | < 34% |  | < 34% | 0.43 µM | 34 µM | > 800 µM | < 34% |
| CCOC(=O)[C@@]1(O)OC(=O)C(Cc2ccc3c(c2)CCC(C)(C)O3)=C1c1ccc(O)cc1 | < 34% | < 34% | 12 | < 34% | 2.5 µM | < 34% | 19 µM | 44 µM | 519 µM | < 34% |
| C[C@H]1O[C@H](O[C@H]2[C@H](O)[C@@H](O)[C@@H](O[C@H]3[C@H](O)[C@@H](O)C(O)O[C@@H]3CO)O[C@@H]2CO)[C@H](O)[C@@H](O)[C@@H]1N[C@H]1C=C(CO)[C@@H](O)[C@H](O)[C@H]1O (some centres not stated) [ACARBOSE] |  |  |  |  |  |  |  | 101 µM |  |  |
| COC(=O)c1cc(O)cc(OC)c1Oc1cc(C)cc(O)c1C(=O)O [ASTERRIC ACID] | < 34% | < 34% |  | < 34% |  | < 34% |  |  |  | < 34% |
| COC(=O)c1cc(O)cc(OC)c1C(=O)c1c(O)c(Cl)c(C)c(Cl)c1O [DIHYDROGEODIN] | < 34% | < 34% |  | < 34% |  | < 34% |  | 120 to 1300 µM |  | < 34% |
| COc1cccc2c1C(=O)c1c(O)c3c(c(O)c1C2=O)C[C@@](O)(C(=O)CO)C[C@@H]3O[C@H]1C[C@H](N)[C@H](O)[C@H](C)O1 [DOXORUBICIN HYDROCHLORIDE] | < 34% | < 34% |  | < 34% |  | < 34% |  |  |  | < 34% |
| OC[C@H]1NC[C@H](O)[C@@H](O)[C@@H]1O [DUVOGLUSTAT] |  |  |  |  |  |  |  | 79 µM |  |  |
| Cc1cc(O)c2c(c1)C(=O)c1cc(O)cc(O)c1C2=O [EMODIN] | < 34% | < 34% | >43 | < 34% |  | < 34% | 0.79 µM | 19 µM | > 800 µM | < 34% |
| COC(=O)c1cc(O)cc(OC)c1Oc1c(Cl)c(C)c(Cl)c(O)c1C(=O)O [GEODIN HYDRATE] | < 34% | < 34% | >15 | < 34% | 6.3 µM | < 34% | 5.5 µM | 55 µM | > 800 µM | < 34% |
| COC(=O)c1cc(O)cc(OC)c1Oc1c(Cl)c(C)c(Cl)c(O)c1C(=O)OC [METYL DICHLOROASTERRATE] | < 34% | < 34% | >8.9 | < 34% |  | < 34% | 2.8 µM | 90 µM | > 800 µM | < 34% |
